According to ChEMBL document CHEMBL1124921, “Alpha-diketone and alpha-keto ester derivatives of N-protected amino acids and peptides as novel inhibitors of cysteine and serine proteinases” (J Med Chem, 1990):
Where a SMILES comes first, the peptide text is derived from it. The star is where a group is joined. Cbz = O=C(OCc1ccccc1)*

Columns and labels:
[1] = Inhibition of Calpain; set-up: species or system Gallus gallus
Procedure, shortened: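 Calpain purified from chicken gizzard, run as a continuous enzyme assay following a previously published method. Apparent dissociation constants Ki were derived for competitive inhibition; errors under 30%.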

[2] = molecular target: Chymotrypsinogen A (Bos taurus, UniProt P00766); assay: Inhibition of alpha-chymotrypsin
Procedure, shortened: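 Commercial α-chymotrypsin was assayed continuously with N-Suc-Ala-Ala-Pro-Phe-p-nitroanilide as substrate in HEPES buffer instead of Tris. […] Errors under 30%.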

Ki [1] [µM] | Ki [2] [µM] | SMILES
> 2000 |  | CC(=O)[C@H](Cc1ccccc1)NC(=O)OCc1ccccc1
150 | 0.15 | COC(=O)C(=O)[C@H](Cc1ccccc1)NC(=O)c1ccccc1
0.01 | 54 | CC(C)[C@H](NC(=O)OCc1ccccc1)C(=O)N[C@H](C=O)Cc1ccccc1 (Cbz-Val-Phe-aldehyde)
4 | 64 | O=C[C@H](Cc1ccccc1)NC(=O)c1ccccc1
92 | 0.13 | CCOC(=O)C(=O)[C@H](Cc1ccccc1)NC(=O)OCc1ccccc1
3 | 360 | O=C[C@H](Cc1ccccc1)NC(=O)OCc1ccccc1
0.7 | 0.2 | CC(=O)C(=O)[C@H](Cc1ccccc1)NC(=O)[C@@H](NC(=O)OCc1ccccc1)C(C)C
0.6 | 0.06 | CCOC(=O)C(=O)[C@H](Cc1ccccc1)NC(=O)[C@@H](NC(=O)OCc1ccccc1)C(C)C
> 1000 | 7.7 | O=C(N[C@@H](Cc1ccccc1)C(=O)C(F)F)c1ccccc1
> 180 | 45 | CC(C)[C@H](NC(=O)OCc1ccccc1)C(=O)N[C@H](Cc1ccccc1)C(=O)C(F)(F)F
> 180 | 2.4 | CC(C)[C@H](NC(=O)OCc1ccccc1)C(=O)N[C@@H](Cc1ccccc1)C(=O)C(F)(F)F
0.4 | 0.06 | COC(=O)C(=O)[C@H](Cc1ccccc1)NC(=O)[C@@H](NC(=O)OCc1ccccc1)C(C)C
> 1000 | 2.3 | O=C(N[C@@H](Cc1ccccc1)C(=O)C(F)(F)F)c1ccccc1
250 | 1.2 | CC(=O)C(=O)[C@H](Cc1ccccc1)NC(=O)OCc1ccccc1
